From ChEMBL document CHEMBL4304739, “Discovery of 3-(Indol-5-yl)-indazole Derivatives as Novel Myeloid Differentiation Protein 2/Toll-like Receptor 4 Antagonists for Treatment of Acute Lung Injury” (J Med Chem, 2019)
Activity calls are given as the source filed them. No cut-off for these calls is given here.

What was measured:
[1] = molecular target: Macrophage colony-stimulating factor 1 receptor (Homo sapiens) (UniProt P07333); test: Inhibition of wild-type human partial length CSF1R (I564 to S939 residues) expressed in bacterial expression system at 1 uM by Kinomescan method
How it was run: (§1)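 Binding-competition screen on the KINOMEscan platform, run by the provider, with the test compound at 1 μM. Readout is percent of control: (test signal − positive control signal)/(negative control signal − positive control signal) × 100. The DMSO negative control is set as 100% Ctrl and a control compound as 0% Ctrl. Lower values mean stronger hits.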

[2] = molecular target: Activin receptor type-1B (Homo sapiens) (UniProt P36896); test: Inhibition of wild-type human ACVR1B (S187 to I505 residues) expressed in bacterial expression system at 1 uM by Kinomescan method
How it was run: (§2)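 KINOMEscan competition binding screen at 1 μM compound. Results reported as % of control = (test − positive control)/(DMSO negative control − positive control) × 100, where lower values mean stronger hits.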

[3] = molecular target: Angiopoietin-1 receptor (Homo sapiens) (UniProt Q02763); test: Inhibition of wild-type human partial length TIE2 (N804 to T1112 residues) expressed in bacterial expression system at 1 uM by Kinomescan method
How it was run: (§3)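 Single-concentration screen at 1 μM on the KINOMEscan panel (98 kinases), run by the platform provider. Results are given as percent of control: % Ctrl = [(test signal − positive control signal)/(negative control signal − positive control signal)] × 100. DMSO serves as negative control (100% Ctrl) and a control compound as positive control (0% Ctrl). Lower values mean stronger binding hits.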

Mus musculus [4] = test: Antiinflammatory activity in LPS-induced C57BL/6 mouse model of acute lung injury assessed as reduction in IL12 mRNA level at 10 mg/kg, iv pretreated for 15 mins followed by LPS stimulation and measured after 6 hrs by SYBR green staining-based qRT-PCR analysis; format: functional, organism-based
How it was run: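 Total lung RNA extracted, with DNase I removal of residual DNA. Quantitative PCR with mouse gene primers; each gene normalized to β-actin. C57BL/6 mice given compound iv 15 min before intraperitoneal LPS (20 mg/kg) and killed at 6 h.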

[5] = molecular target: Cyclin-dependent kinase 2 (Homo sapiens) (UniProt P24941); test: Inhibition of wild-type human full length CDK2 (M1 to L298 residues) expressed in bacterial expression system at 1 uM by Kinomescan method; how it was run: as §2
[6] = molecular target: High affinity nerve growth factor receptor (Homo sapiens) (UniProt P04629); test: Inhibition of wild-type human partial length TRKA (G475 to G790 residues) expressed in mammalian expression system at 1 uM by Kinomescan method; how it was run: as §3
[7] = molecular target: 3-phosphoinositide-dependent protein kinase 1 (Homo sapiens) (UniProt O15530); test: Inhibition of wild-type human full length PDPK1 (M1 to Q556 residues) expressed in bacterial expression system at 1 uM by Kinomescan method; how it was run: as §2
[8] = molecular target: Mitogen-activated protein kinase 10 (Homo sapiens) (UniProt P53779); test: Inhibition of wild-type human partial length JNK3 (V28 to Q422 residues) expressed in mammalian expression system at 1 uM by Kinomescan method; how it was run: as §1
[9] = molecular target: SRSF protein kinase 3 (Homo sapiens) (UniProt Q9UPE1); test: Inhibition of wild-type human partial length SRPK3 (P41 to P567 residues) expressed in bacterial expression system at 1 uM by Kinomescan method; how it was run: as §3
[10] = molecular target: Serine/threonine-protein kinase PLK1 (Homo sapiens) (UniProt P53350); test: Inhibition of wild-type human partial length PLK1 (A33 to F325 residues) expressed in mammalian expression system at 1 uM by Kinomescan method; how it was run: as §1
[11] = molecular target: Atypical kinase COQ8A, mitochondrial (Homo sapiens) (UniProt Q8NI60); test: Inhibition of wild-type human […] length ADCK3 (M280 to Q647 residues) expressed in bacterial expression system at 1 uM by Kinomescan method; how it was run: as §2
Toll-like receptor 4 = Toll-like receptor 4 (Homo sapiens, UniProt O00206); test: Inhibition of HA-tagged/FLAG-tagged TLR4 (unknown origin) homodimerization expressed in HEK293T cells by co-immunoprecipitation method; format: cell-based
How it was run: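 HEK293T cells co-transfected with HA- and Flag-tagged TLR4 plasmids. Compound at various concentrations or vehicle added 6 h after transfection. Lysates immunoprecipitated with protein A/G agarose and detected by immunoblot with anti-HA and anti-Flag antibodies.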

[12] = molecular target: ALK tyrosine kinase receptor (Homo sapiens) (UniProt Q9UM73); test: Inhibition of wild-type human partial length ALK (I1088 to E1409 residues) expressed in mammalian expression system at 1 uM by Kinomescan method; how it was run: as §1
[13] = molecular target: Inhibitor of nuclear factor kappa-B kinase subunit alpha (Homo sapiens) (UniProt O15111); test: Inhibition of wild-type human full length IKK-alpha (M1 to E745 residues) expressed in mammalian expression system at 1 uM by Kinomescan method; how it was run: as §2
[14] = molecular target: Dual specificity mitogen-activated protein kinase kinase 2 (Homo sapiens) (UniProt P36507); test: Inhibition of wild-type human full length MEK2 (M1 to V400 residues) expressed in mammalian expression system at 1 uM by Kinomescan method; how it was run: as §2
[15] = molecular target: Tyrosine-protein kinase JAK3 (Homo sapiens) (UniProt P52333); test: Inhibition of wild-type human partial length JAK3 JH1 catalytic domain (I781 to S1124 residues) expressed in mammalian expression system at 1 uM by Kinomescan method; how it was run: as §1
[16] = molecular target: Dual specificity mitogen-activated protein kinase kinase 1 (Homo sapiens) (UniProt Q02750); test: Inhibition of wild-type human full length MEK1 (M1 to V393 residues) expressed in mammalian expression system at 1 uM by Kinomescan method; how it was run: as §2
[17] = molecular target: Aurora kinase B (Homo sapiens) (UniProt Q96GD4); test: Inhibition of wild-type human partial length AURKB (D25 to A303 residues) expressed in mammalian expression system at 1 uM by Kinomescan method; how it was run: as §1
[18] = molecular target: Casein kinase I isoform delta (Homo sapiens) (UniProt P48730); test: Inhibition of wild-type human full length CSNK1D (M1 to K409 residues) expressed in bacterial expression system at 1 uM by Kinomescan method; how it was run: as §2
Mus musculus [19] = test: Antiinflammatory activity in LPS-induced C57BL/6 mouse model of acute lung injury assessed as reduction in F4/80 positive macrophage at 5 to 10 mg/kg, iv pretreated for 15 mins followed by LPS stimulation and measured after 6 hrs by ABC/hematoxylin staining-based immunohistochemistry analysis; format: functional, organism-based
How it was run: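 Male C57BL/6 mice (18−22 g; n=8 per group). Compound in 0.1% CMC-Na given by tail vein injection 15 min before intraperitoneal LPS (20 mg/kg); controls received saline. Mice were sacrificed 6 h after LPS, and serum and lung tissue were collected.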

[20] = molecular target: Vascular endothelial growth factor receptor 2 (Homo sapiens) (UniProt P35968); test: Inhibition of wild-type human partial length VEGFR2 (R787 to P1253 residues) expressed in mammalian expression system at 1 uM by Kinomescan method; how it was run: as §3
[21] = test system: Tyrosine-protein kinase ABL1 (Homo sapiens), P00519 [T315I]; test: Inhibition of human phosphorylated ABL1 T315I mutant (S229 to K512 residues) expressed in mammalian expression system at 1 uM by Kinomescan method; how it was run: as §2

Chain of ALK tyrosine kinase receptor (Homo sapiens) (Q9UM73 19-1620 limits assumed): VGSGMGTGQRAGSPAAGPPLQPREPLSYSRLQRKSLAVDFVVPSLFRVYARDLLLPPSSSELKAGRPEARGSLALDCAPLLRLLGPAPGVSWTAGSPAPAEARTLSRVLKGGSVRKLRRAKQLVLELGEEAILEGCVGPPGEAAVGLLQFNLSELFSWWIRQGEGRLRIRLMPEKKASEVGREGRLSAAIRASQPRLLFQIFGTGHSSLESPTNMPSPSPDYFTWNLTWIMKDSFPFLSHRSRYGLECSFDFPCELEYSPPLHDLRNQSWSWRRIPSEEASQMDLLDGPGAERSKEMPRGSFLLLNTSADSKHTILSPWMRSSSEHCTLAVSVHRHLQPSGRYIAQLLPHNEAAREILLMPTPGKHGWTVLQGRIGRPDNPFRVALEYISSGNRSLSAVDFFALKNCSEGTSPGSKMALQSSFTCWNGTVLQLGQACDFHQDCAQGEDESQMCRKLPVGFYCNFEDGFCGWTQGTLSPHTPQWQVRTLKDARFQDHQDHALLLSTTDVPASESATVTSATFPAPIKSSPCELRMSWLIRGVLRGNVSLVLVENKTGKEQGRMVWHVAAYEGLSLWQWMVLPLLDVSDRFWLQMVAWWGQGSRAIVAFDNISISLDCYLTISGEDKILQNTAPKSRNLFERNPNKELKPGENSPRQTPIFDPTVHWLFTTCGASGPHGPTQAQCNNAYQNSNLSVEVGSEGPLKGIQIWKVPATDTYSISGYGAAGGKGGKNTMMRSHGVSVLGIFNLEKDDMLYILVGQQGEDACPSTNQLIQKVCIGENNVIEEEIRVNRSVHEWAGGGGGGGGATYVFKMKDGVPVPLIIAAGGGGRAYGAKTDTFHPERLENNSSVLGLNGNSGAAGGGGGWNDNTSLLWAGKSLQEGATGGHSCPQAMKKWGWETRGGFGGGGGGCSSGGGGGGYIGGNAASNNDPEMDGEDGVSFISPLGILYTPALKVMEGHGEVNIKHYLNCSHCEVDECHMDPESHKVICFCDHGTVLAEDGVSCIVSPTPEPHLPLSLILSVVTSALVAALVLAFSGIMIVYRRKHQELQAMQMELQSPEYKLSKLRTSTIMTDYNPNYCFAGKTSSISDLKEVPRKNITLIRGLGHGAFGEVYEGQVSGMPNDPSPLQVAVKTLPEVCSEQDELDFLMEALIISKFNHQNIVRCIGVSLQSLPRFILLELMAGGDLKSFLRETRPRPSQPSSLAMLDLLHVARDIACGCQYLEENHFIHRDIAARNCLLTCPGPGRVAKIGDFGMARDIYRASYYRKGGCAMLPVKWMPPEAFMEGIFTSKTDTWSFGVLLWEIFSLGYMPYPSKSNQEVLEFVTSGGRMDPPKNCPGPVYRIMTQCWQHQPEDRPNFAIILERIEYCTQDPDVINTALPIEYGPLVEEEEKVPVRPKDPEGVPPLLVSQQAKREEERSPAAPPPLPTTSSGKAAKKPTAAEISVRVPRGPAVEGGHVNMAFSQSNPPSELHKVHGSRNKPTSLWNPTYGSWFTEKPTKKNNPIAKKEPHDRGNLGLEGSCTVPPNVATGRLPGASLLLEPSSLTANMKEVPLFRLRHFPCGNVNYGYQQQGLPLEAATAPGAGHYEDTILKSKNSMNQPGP
Chain of Serine/threonine-protein kinase PLK1 (Homo sapiens) (P53350 whole entry, the tested form may be a part): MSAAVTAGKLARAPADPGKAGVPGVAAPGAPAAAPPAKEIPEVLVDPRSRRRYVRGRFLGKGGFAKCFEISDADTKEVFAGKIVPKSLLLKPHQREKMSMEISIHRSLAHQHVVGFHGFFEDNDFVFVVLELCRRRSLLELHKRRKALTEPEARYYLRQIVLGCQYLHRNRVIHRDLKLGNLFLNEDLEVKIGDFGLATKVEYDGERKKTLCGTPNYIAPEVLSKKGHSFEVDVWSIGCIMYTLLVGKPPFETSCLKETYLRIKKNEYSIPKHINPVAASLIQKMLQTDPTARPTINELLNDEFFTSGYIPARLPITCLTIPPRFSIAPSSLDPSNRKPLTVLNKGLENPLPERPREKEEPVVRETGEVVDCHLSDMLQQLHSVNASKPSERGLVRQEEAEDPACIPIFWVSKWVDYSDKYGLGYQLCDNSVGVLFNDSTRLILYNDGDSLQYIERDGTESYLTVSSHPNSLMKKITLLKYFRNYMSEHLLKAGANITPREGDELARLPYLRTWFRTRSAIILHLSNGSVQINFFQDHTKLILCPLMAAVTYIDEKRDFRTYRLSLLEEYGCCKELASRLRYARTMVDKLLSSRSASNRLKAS
Chain of SRSF protein kinase 3 (Homo sapiens) (Q9UPE1 whole entry, the tested form may be a part): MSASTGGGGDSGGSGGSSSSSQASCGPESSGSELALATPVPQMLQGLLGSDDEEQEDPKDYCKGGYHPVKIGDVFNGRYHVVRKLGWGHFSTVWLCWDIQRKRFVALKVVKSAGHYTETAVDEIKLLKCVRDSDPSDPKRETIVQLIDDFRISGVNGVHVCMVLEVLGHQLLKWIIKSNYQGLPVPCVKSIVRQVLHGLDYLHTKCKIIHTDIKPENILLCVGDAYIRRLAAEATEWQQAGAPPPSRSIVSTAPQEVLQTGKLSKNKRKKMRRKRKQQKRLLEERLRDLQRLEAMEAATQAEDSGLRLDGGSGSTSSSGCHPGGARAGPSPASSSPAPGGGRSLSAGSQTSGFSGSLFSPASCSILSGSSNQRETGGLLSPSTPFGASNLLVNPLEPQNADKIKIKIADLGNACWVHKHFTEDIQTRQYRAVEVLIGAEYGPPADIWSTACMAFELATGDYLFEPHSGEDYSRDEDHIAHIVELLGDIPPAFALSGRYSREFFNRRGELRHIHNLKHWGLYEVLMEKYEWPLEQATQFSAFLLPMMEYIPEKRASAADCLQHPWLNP
Chain of Macrophage colony-stimulating factor 1 receptor (Homo sapiens) (P07333 whole entry, the tested form may be a part): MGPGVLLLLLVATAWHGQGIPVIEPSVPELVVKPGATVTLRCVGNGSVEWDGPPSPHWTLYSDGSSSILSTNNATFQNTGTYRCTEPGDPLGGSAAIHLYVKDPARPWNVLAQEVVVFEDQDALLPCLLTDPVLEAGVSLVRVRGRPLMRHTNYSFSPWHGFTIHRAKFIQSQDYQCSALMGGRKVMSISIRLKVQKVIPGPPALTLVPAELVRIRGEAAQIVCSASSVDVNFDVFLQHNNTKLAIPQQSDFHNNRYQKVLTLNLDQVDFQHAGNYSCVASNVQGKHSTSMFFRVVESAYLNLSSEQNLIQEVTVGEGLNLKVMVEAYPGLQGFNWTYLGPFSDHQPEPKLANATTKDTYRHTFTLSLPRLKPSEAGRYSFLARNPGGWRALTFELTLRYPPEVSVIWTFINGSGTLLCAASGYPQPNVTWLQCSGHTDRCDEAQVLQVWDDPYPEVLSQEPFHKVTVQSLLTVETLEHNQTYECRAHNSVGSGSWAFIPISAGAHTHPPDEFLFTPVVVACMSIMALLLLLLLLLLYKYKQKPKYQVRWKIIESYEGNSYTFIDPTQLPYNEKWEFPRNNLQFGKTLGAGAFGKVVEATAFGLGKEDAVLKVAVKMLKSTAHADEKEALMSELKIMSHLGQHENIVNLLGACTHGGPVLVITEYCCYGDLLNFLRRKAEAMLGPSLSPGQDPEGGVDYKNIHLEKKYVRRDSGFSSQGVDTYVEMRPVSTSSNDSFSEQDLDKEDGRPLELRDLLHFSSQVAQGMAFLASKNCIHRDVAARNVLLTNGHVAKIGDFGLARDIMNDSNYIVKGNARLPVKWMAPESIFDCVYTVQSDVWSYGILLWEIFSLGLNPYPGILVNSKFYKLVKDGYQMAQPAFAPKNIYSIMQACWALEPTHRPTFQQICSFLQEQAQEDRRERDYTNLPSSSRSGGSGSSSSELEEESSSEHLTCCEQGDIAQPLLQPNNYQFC
Chain of Tyrosine-protein kinase JAK3 (Homo sapiens) (P52333 whole entry, the tested form may be a part): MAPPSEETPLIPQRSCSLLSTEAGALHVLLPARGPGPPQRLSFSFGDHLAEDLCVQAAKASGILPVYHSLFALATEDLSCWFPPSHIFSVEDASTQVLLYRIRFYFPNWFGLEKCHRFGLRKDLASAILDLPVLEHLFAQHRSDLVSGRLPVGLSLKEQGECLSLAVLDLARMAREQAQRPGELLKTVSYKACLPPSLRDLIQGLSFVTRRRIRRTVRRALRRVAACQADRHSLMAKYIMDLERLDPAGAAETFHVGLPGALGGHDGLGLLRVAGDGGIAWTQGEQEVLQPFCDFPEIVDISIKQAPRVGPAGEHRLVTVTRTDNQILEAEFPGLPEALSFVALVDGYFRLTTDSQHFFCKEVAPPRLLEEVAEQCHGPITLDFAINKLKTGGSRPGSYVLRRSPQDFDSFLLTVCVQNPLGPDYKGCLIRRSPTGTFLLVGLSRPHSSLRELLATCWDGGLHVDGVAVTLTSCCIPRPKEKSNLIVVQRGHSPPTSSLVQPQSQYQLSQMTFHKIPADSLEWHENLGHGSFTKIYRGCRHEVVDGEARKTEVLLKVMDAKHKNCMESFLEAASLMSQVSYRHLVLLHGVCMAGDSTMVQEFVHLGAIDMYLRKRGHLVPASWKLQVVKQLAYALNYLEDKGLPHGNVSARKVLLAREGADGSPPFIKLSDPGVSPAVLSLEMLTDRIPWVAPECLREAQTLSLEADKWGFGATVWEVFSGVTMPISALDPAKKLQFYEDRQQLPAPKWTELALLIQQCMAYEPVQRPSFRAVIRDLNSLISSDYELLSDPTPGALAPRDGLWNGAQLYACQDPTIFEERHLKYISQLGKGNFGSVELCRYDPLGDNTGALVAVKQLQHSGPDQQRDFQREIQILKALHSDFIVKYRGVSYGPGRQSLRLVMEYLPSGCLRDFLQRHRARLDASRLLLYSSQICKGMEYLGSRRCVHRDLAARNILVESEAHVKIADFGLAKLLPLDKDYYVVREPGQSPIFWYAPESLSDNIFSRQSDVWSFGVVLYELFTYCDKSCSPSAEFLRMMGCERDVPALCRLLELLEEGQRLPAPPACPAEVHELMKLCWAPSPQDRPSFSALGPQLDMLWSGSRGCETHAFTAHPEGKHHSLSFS

Compound: O=C(Nc1ccc2[nH]nc(-c3ccc4[nH]ccc4c3)c2c1)c1c(Cl)cccc1Cl
- inhibition [1]: inactive
- inhibition [2]: inactive
- inhibition [3]: inactive
- Activity (Mus musculus [4]): Active
- inhibition [5]: inactive
- inhibition [6]: inactive
- inhibition [7]: inactive
- inhibition [8]: inactive
- inhibition [9]: inactive
- inhibition [10]: inactive
- inhibition [11]: inactive
- inhibition (Toll-like receptor 4): Active
- inhibition [12]: inactive
- inhibition [13]: inactive
- inhibition [14]: inactive
- inhibition [15]: inactive
- inhibition [16]: inactive
- inhibition [17]: inactive
- inhibition [18]: inactive
- Activity (Mus musculus [19]): Active
- inhibition [20]: inactive
- inhibition [21]: inactive
